Laboratory results from PMC2888972 (Molecular cancer therapeutics, 2009).

What was measured:
TA100 = experiment: Bacterial mutation
TA1537 = experiment: Bacterial mutation
WP2 uvrA = experiment: Bacterial mutation
[1] = animal models; cited from earlier work
HK-2 normal = experiment: Growth inhibition assay; format: cell-based, human; details: 48 h
Outline: (§1)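 Stock is 0.01 mol/L in DMSO, kept at −20°C under subdued light. Cells get 1–12.5 µmol/L or equal-volume DMSO, in triplicate, for 48 h. Growth index is mean treated OD over mean control OD, plotted against concentration. Maximal inhibition comes by nonlinear regression from plots of 2–3 independent experiments.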

TA1535 = experiment: Bacterial mutation
Caki-1 cancer [2] = experiment: Growth inhibition assay; format: cell-based, human
Outline: as §1

Caki-1 cancer [3] = experiment: Cell cycle analysis; format: cell-based, human; details: 10 µmol/L, 24 h
Cyclin D1 = experiment: Western blot, Cyclin D1; format: cell-based, human; details: SHetA2 treatment
Outline: (§2)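 Lysis is in CytoBuster with protease inhibitor cocktail. 100 µg protein is resolved by SDS-PAGE and blotted to nitrocellulose. Blots are probed with mouse monoclonals (Cyclin D1, PARP-1, Caspase 3), then HRP secondary with luminol detection. Stripped blots are reprobed for β-actin or GAPDH as loading control. Solvent-only DMSO cultures serve as control.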

Caki-1 cancer cell line = experiment: Apoptosis assay; format: cell-based, human; details: 10 µmol/L SHetA2, Annexin-V-FITC/PI
[4] = test system: NF-κB transcriptional activity; experiment: NF-κB luciferase reporter assay in Caki-1; format: cell-based, human
PARP-1 and Caspase 3 = experiment: Western blot, PARP-1 and Caspase 3 cleavage; format: cell-based, human; details: Caki-1 cultures, 10 µmol/L
Outline: as §2

five bacterial strains = experiment: Bacterial mutation
[5] = test system: A498 cancer cell line xenograft; experiment: A498 xenograft model; format: in vivo; details: 20, 40, or 60 mg/kg/day; data not shown
[6] = test system: Caki-1 renal cancer xenografts; experiment: Caki-1 renal cancer xenograft; details: for tumor-related deaths: 4 in untreated control group
786-O cancer = experiment: Growth inhibition assay; format: cell-based, human; details: 48 h, 1 to 12.5 µmol/L
Outline: as §1

RTC91696 normal = experiment: Growth inhibition assay; format: cell-based, human; details: 48 h
E-Cadherin mRNA = experiment: Real-time rtPCR of E-Cadherin in Caki-1 cultures; format: cell-based, human
Outline: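 RNA comes from frozen cell pellets (RNeasy). TaqMan real-time PCR for E-Cadherin and 18S is run in triplicate reactions. Expression is normalised to 18S by ΔΔCt and set relative to solvent-only control cultures at each dose or time point. Three independent experiments.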

mouse embryos = details: animal models; cited from earlier work
[7] = test system: livers of SHetA2-treated mice; details: previous xenograft model; cited from earlier work
normal HK-2 cell lines = experiment: Cell cycle analysis; format: cell-based, human; details: 10 µmol/L, 24 h
TA98 = experiment: Bacterial mutation
[8] = test system: RTC 91696 normal cultures; experiment: Apoptosis assay; format: cell-based, human; details: maximum 72-hour treatment time and 12.5-µmol/L concentration
Outline: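 Floating cells from the medium are pooled with trypsinised adherent cells, pelleted, and stained with Annexin-V-FITC and PI (Vybrant kit #3). Flow cytometry uses 488 nm excitation and 530/575 nm emission. Cultures are at passage 3, in MEMα with EGF 10 ng/mL, hydrocortisone 5 µg/mL, insulin/transferrin/selenous acid 6.35 µg/mL each, 10% FBS and pen/strep. The apoptotic-quadrant percentage comes from four replicate experiments.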

[9] = 1.58 µg/plate (0.004 µmol/L), +S9
[10] = 1.58 µg/plate (0.004 µmol/L), −S9
[11] = 5.0 µg/plate (0.012 µmol/L), +S9
[12] = 15.8 µg/plate (0.039 µmol/L), +S9
[13] = 50 µg/plate (0.125 µmol/L), +S9
[14] = 50 µg/plate (0.125 µmol/L), −S9
[15] = 158 µg/plate (0.393 µmol/L), +S9
[16] = 158 µg/plate (0.393 µmol/L), −S9
[17] = 500 µg/plate (1.245 µmol/L), +S9
[18] = 500 µg/plate (1.245 µmol/L), −S9
[19] = 1581 µg/plate (3.937 µmol/L), +S9
[20] = 1581 µg/plate (3.937 µmol/L), −S9
[21] = 5000 µg/plate (12.452 µmol/L), +S9
[22] = 5000 µg/plate (12.452 µmol/L), −S9
[23] = Homo sapiens, read-out: potency (EC50, concentration needed to induce half maximal efficacy)

CC1(C)CC(C)(C)c2cc(NC(=S)Nc3ccc([N+](=O)[O-])cc3)ccc2S1 [SHetA2]
number of revertant colonies, Mean (TA100; [9]): 136
number of revertant colonies, Mean (TA100; [10]): 136
number of revertant colonies, Mean (TA100; [11]): 124
number of revertant colonies, Mean (TA100; [12]): 171
number of revertant colonies, Mean (TA1537; [9]): 23
number of revertant colonies, Mean (TA1537; [10]): 9
number of revertant colonies, Mean (TA1537; [11]): 21
number of revertant colonies, Mean (TA1537; [12]): 21
number of revertant colonies, Mean (WP2 uvrA; [13]): 27
number of revertant colonies, Mean (WP2 uvrA; [14]): 17
number of revertant colonies, Mean (WP2 uvrA; [15]): 18
number of revertant colonies, Mean (WP2 uvrA; [16]): 14
number of revertant colonies, Mean (WP2 uvrA; [17]): 22
number of revertant colonies, Mean (WP2 uvrA; [18]): 18
number of revertant colonies, Mean (WP2 uvrA; [19]): 17
number of revertant colonies, Mean (WP2 uvrA; [20]): 10
number of revertant colonies, Mean (WP2 uvrA; [21]): 13
number of revertant colonies, Mean (WP2 uvrA; [22]): 12
skin irritancy [1]: did not induce skin irritancy or teratogenicity
efficacy (maximum growth inhibition observed) (HK-2 normal; HK-2 normal, 1 to 12.5 µmol/L): 51.02% ± 7.07%
EC50 (HK-2 normal; [23]): 4.5 ± 0.28 µM
number of revertant colonies, Mean (TA1535; [13]): 15
number of revertant colonies, Mean (TA1535; [14]): 19
number of revertant colonies, Mean (TA1535; [15]): 20
number of revertant colonies, Mean (TA1535; [16]): 26
number of revertant colonies, Mean (TA1535; [17]): 22
number of revertant colonies, Mean (TA1535; [18]): 18
number of revertant colonies, Mean (TA1535; [19]): 19
number of revertant colonies, Mean (TA1535; [20]): 21
number of revertant colonies, Mean (TA1535; [21]): 22
number of revertant colonies, Mean (TA1535; [22]): 16
efficacy (maximum growth inhibition observed) (Caki-1 cancer [2]; Caki-1 cancer, 48 h, 1 to 12.5 µmol/L): 84.40% ± 3.86%
EC50 (Caki-1 cancer [2]; Homo sapiens, CAKI-1, 48 h, read-out: potency (EC50, concentration needed to induce half maximal efficacy)): 4.93 ± 0.22 µM
percentages of cells in the G0-G1 phase of the cell cycle (Caki-1 cancer [3]): increased the percentages of cells in the G0-G1 phase
time to decreased expression of Cyclin D1 (Cyclin D1): ≤ 1 h
percentage of cells in the quadrant corresponding to apoptosis (Caki-1 cancer cell line): increased the percentage of Caki-1 cancer cells
time to inhibition of NF-κB activity ([4]; 10 µmol/L SHetA2): ≤ 30 min
tumor necrosis factor α induced NF-κB transcriptional activity ([4]; 10 µmol/L SHetA2, 20 ng/mL TNFα, 4 or 8 h): significantly inhibited
time to cleavage of PARP-1 and Caspase 3 (PARP-1 and Caspase 3): ≤ 16 h
mutagenicity of metabolites (number of revertant colonies) (five bacterial strains; preincubation with S9 microsomal fractions): no effect on the number of revertant colonies
mutagenicity (increase in revertant colony counts) (five bacterial strains; without S9): neither SHetA2 nor SHetA3 induced substantial increases in the revertant colony counts
sensitivity of A498 xenograft [5]: did not exhibit significant sensitivity
tumor-related deaths ([6]; 20 mg/kg/day oral): 3
tumor-related deaths ([6]; 40 mg/kg/day oral): 6
maximal growth inhibition of xenograft tumors ([6]; 60 mg/kg/day oral for 30 days, day 34 (23rd day of treatment)): 36%
tumor-related deaths ([6]; 60 mg/kg/day oral): 6
body weight of the animals compared with the control group ([6]; 20, 40, 60 mg/kg/day oral for 30 days): None of the treatment concentrations altered the body weight
reduction of xenograft tumor sizes ([6]; 20 and 40 mg/kg/day oral for 30 days): not statistically significant
efficacy (maximum growth inhibition observed) (786-O cancer): 72.00% ± 5.06%
EC50 (RTC91696 normal; [23]): 4.57 ± 0.49 µM
efficacy (maximum growth inhibition observed) (RTC91696 normal; RTC91696 normal, 1 to 12.5 µmol/L, single experiments): 36.84% ± 6.80%
time to upregulation of E-Cadherin mRNA (E-Cadherin mRNA): ≤ 1 h
induction of E-Cadherin steady-state mRNA (E-Cadherin mRNA; 4 hours of treatment): 20 fold
induction of E-Cadherin steady-state mRNA (E-Cadherin mRNA; 24 hours of treatment): 60 fold
teratogenicity (mouse embryos): did not induce skin irritancy or teratogenicity
liver damage (necrosis, fatty changes, inflammation in portal tracts) [7]: no liver damage
percentages of cells in the G0-G1 phase of the cell cycle (normal HK-2 cell lines): increased the percentages of cells in the G0-G1 phase
number of revertant colonies, Mean (TA98; [9]): 48
number of revertant colonies, Mean (TA98; [10]): 16
number of revertant colonies, Mean (TA98; [11]): 45
number of revertant colonies, Mean (TA98; [12]): 52
number of revertant colonies, Mean (TA98; [13]): 49
number of revertant colonies, Mean (TA98; [15]): 12
induction of apoptosis in normal cells [8]: did not induce apoptosis
